Measurements published in ChEMBL document CHEMBL1126564, “Synthesis and antimicrobial evaluation of a series of 7-[3-amino (or aminomethyl)-4-aryl (or cyclopropyl)-1-pyrrolidinyl]-4-quinolone- and -1,8-naphthyridone-3-carboxylic acids” (1993).
Values after ≈ are worked out from the molar mass of the structure shown.

Legend:
Type in all cases: functional
[1] = system: Streptococcus pneumoniae; assay: Minimum inhibitory concentration against Streptococcus pneumoniae SV-1
Outline: (§1)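 Standard microdilution method against a panel of five Gram-negative and five Gram-positive bacterial strains. The MIC (µg/mL) was recorded for each strain.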

[2] = system: Enterococcus faecalis; assay: Minimum inhibitory concentration against […] MGH-2; outline: as §1
[3] = system: Streptococcus pyogenes; assay: Minimum inhibitory concentration against Streptococcus pyogenes C-203; outline: as §1
[4] = system: Staphylococcus aureus; assay: Minimum inhibitory concentration against Staphylococcus aureus H-228; outline: as §1
[5] = system: Providencia rettgeri; assay: Minimum inhibitory concentration against Providencia rettgeri M-1771; outline: as §1
[6] = system: Mus musculus; assay: Median protective dose determined in acute lethal system infection caused by Escherichia coli vogel in CD-1 mice (single dose sc); conditions: read-out: PD50
Outline: (§2)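 Acute lethal systemic infection in female Charles River CD-1 mice; compound given once, orally (po) or subcutaneously (sc), at the time of challenge. Median protective dose (PD50, mg/kg) derived from survival.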

[7] = system: Staphylococcus aureus; assay: Minimum inhibitory concentration against Staphylococcus aureus UC-76; outline: as §1
[8] = system: Klebsiella pneumoniae; assay: Minimum inhibitory concentration against Klebsiella pneumoniae MGH-2; outline: as §1
[9] = system: Escherichia coli; assay: Minimum inhibitory concentration against Escherichia coli Vogel; outline: as §1
[10] = system: Pseudomonas aeruginosa; assay: Minimum inhibitory concentration against Pseudomonas aeruginosa UI-18; outline: as §1
[11] = species: Mus musculus; assay: Median protective dose determined in acute lethal system infection caused by Escherichia coli vogel in CD-1 mice (single dose perorally); conditions: po, read-out: PD50; outline: as §2
[12] = system: Enterobacter cloacae; assay: Minimum inhibitory concentration against […] MA-2646; outline: as §1
[13] = species: Mus musculus; assay: Median protective dose determined in acute lethal system infection caused by Streptococcus pyogenes C-203 in CD-1 mice (single dose perorally); conditions: po, read-out: PD50; outline: as §2
[14] = system: Mus musculus; assay: Median protective dose determined in acute lethal system infection caused by Streptococcus pyogenes C-203 in CD-1 mice (single dose sc); conditions: read-out: PD50; outline: as §2
[15] = Streptococcus pneumoniae, read-out: MIC
[16] = Enterococcus faecalis, read-out: MIC
[17] = Streptococcus pyogenes, read-out: MIC
[18] = Staphylococcus aureus, read-out: MIC
[19] = Providencia rettgeri, read-out: MIC
[20] = Klebsiella pneumoniae, read-out: MIC
[21] = Escherichia coli, read-out: MIC
[22] = Pseudomonas aeruginosa, read-out: MIC
[23] = Enterobacter cloacae, read-out: MIC

SMILES | MIC [1, 15] | MIC [2, 16] | MIC [3, 17] | MIC [4, 18] | MIC [5, 19] | ED50 [6] | MIC [7, 18] | MIC [8, 20] | MIC [9, 21] | MIC [10, 22] | ED50 [11] | MIC [12, 23] | ED50 [13] | ED50 [14] | other results
NC1CN(c2nc3c(cc2F)c(=O)c(C(=O)O)cn3C2CC2)CC1c1ccccc1 (stereo not drawn) | 0.1 µg/mL (≈ 0.245 µM) | 0.2 µg/mL (≈ 0.49 µM) | 0.2 µg/mL (≈ 0.49 µM) | 0.1 µg/mL (≈ 0.245 µM) | 0.4 µg/mL (≈ 0.979 µM) | 6.5 mg/kg | 0.05 µg/mL (≈ 0.122 µM) | 0.2 µg/mL (≈ 0.49 µM) | 0.1 µg/mL (≈ 0.245 µM) | 1.6 µg/mL (≈ 3.92 µM) | 11 mg/kg | 0.1 µg/mL (≈ 0.245 µM) |  |  | 
COc1ccccc1C1CN(c2nc3c(cc2F)c(=O)c(C(=O)O)cn3C2CC2)CC1N (stereo in doubt) |  |  |  |  |  | 28 mg/kg |  |  |  |  | 37 mg/kg |  | 44 mg/kg | 22 mg/kg | MIC [1]: 0.1 µg/mL (≈ 0.228 µM); MIC [2]: 0.2 µg/mL (≈ 0.456 µM); MIC [3]: 0.2 µg/mL (≈ 0.456 µM); MIC [4]: 0.1 µg/mL (≈ 0.228 µM); MIC [5]: 0.8 µg/mL (≈ 1.82 µM); MIC [7]: 0.05 µg/mL (≈ 0.114 µM); MIC [8]: 0.4 µg/mL (≈ 0.912 µM); MIC [9]: 0.2 µg/mL (≈ 0.456 µM); MIC [10]: 3.1 µg/mL (≈ 7.07 µM); MIC [12]: 0.2 µg/mL (≈ 0.456 µM)
NCC1CN(c2c(F)cc3c(=O)c(C(=O)O)cn(C4CC4)c3c2F)CC1c1ccccc1 (trans isomer) | 0.013 µg/mL (≈ 0.0296 µM) | 0.013 µg/mL (≈ 0.0296 µM) | 0.013 µg/mL (≈ 0.0296 µM) | 0.013 µg/mL (≈ 0.0296 µM) | 0.1 µg/mL (≈ 0.228 µM) |  | 0.003 µg/mL (≈ 0.00683 µM) | 0.05 µg/mL (≈ 0.114 µM) | 0.05 µg/mL (≈ 0.114 µM) | 0.8 µg/mL (≈ 1.82 µM) |  | 0.05 µg/mL (≈ 0.114 µM) | 10 mg/kg | 1.6 mg/kg | 
Nc1ccc(C2CN(c3c(F)cc4c(=O)c(C(=O)O)cn(C5CC5)c4c3F)CC2N)cc1 (trans isomer) | 0.1 µg/mL (≈ 0.227 µM) | 0.1 µg/mL (≈ 0.227 µM) | 0.1 µg/mL (≈ 0.227 µM) | 0.1 µg/mL (≈ 0.227 µM) | 0.2 µg/mL (≈ 0.454 µM) | 1.6 mg/kg | 0.025 µg/mL (≈ 0.0568 µM) | 0.1 µg/mL (≈ 0.227 µM) | 0.05 µg/mL (≈ 0.114 µM) | 0.8 µg/mL (≈ 1.82 µM) | 10 mg/kg | 0.05 µg/mL (≈ 0.114 µM) |  |  | 
NCC1CN(c2nc3c(cc2F)c(=O)c(C(=O)O)cn3C2CC2)CC1c1ccco1 (trans isomer) | 0.025 µg/mL (≈ 0.0606 µM) | 0.05 µg/mL (≈ 0.121 µM) | 0.05 µg/mL (≈ 0.121 µM) | 0.05 µg/mL (≈ 0.121 µM) | 0.2 µg/mL (≈ 0.485 µM) |  | 0.013 µg/mL (≈ 0.0315 µM) | 0.1 µg/mL (≈ 0.242 µM) | 0.1 µg/mL (≈ 0.242 µM) | 0.4 µg/mL (≈ 0.97 µM) |  | 0.2 µg/mL (≈ 0.485 µM) | 36 mg/kg | 4.2 mg/kg | 
CC(C)c1ccc(C2CN(c3c(F)cc4c(=O)c(C(=O)O)cn(C5CC5)c4c3F)CC2N)cc1 (trans isomer) | 0.2 µg/mL (≈ 0.428 µM) | 0.2 µg/mL (≈ 0.428 µM) | 0.2 µg/mL (≈ 0.428 µM) | 0.05 µg/mL (≈ 0.107 µM) | 0.4 µg/mL (≈ 0.856 µM) |  | 0.025 µg/mL (≈ 0.0535 µM) | 0.4 µg/mL (≈ 0.856 µM) | 0.4 µg/mL (≈ 0.856 µM) | 3.1 µg/mL (≈ 6.63 µM) |  | 0.4 µg/mL (≈ 0.856 µM) | 100 mg/kg | 90 mg/kg | 
NCC1CN(c2nc3c(cc2F)c(=O)c(C(=O)O)cn3C2CC2)CC1c1ccccc1 (trans isomer) | 0.013 µg/mL (≈ 0.0308 µM) | 0.025 µg/mL (≈ 0.0592 µM) | 0.025 µg/mL (≈ 0.0592 µM) | 0.025 µg/mL (≈ 0.0592 µM) | 0.1 µg/mL (≈ 0.237 µM) |  | 0.006 µg/mL (≈ 0.0142 µM) | 0.05 µg/mL (≈ 0.118 µM) | 0.05 µg/mL (≈ 0.118 µM) | 0.8 µg/mL (≈ 1.89 µM) |  | 0.05 µg/mL (≈ 0.118 µM) | 27 mg/kg | 4.5 mg/kg | 
NC1CN(c2c(F)cc3c(=O)c(C(=O)O)cn(C4CC4)c3c2F)CC1c1ccc(F)cc1 (trans isomer) | 0.1 µg/mL (≈ 0.226 µM) | 0.1 µg/mL (≈ 0.226 µM) | 0.1 µg/mL (≈ 0.226 µM) | 0.025 µg/mL (≈ 0.0564 µM) | 0.2 µg/mL (≈ 0.451 µM) |  | 0.013 µg/mL (≈ 0.0293 µM) | 0.1 µg/mL (≈ 0.226 µM) | 0.1 µg/mL (≈ 0.226 µM) | 1.6 µg/mL (≈ 3.61 µM) |  | 0.1 µg/mL (≈ 0.226 µM) | 44 mg/kg | 40 mg/kg | 
Nc1ccc(C2CN(c3nc4c(cc3F)c(=O)c(C(=O)O)cn4C3CC3)CC2N)cc1 (trans isomer) | 0.2 µg/mL (≈ 0.472 µM) | 0.2 µg/mL (≈ 0.472 µM) | 0.2 µg/mL (≈ 0.472 µM) | 0.2 µg/mL (≈ 0.472 µM) | 0.4 µg/mL (≈ 0.945 µM) | 3.1 mg/kg | 0.05 µg/mL (≈ 0.118 µM) | 0.2 µg/mL (≈ 0.472 µM) | 0.1 µg/mL (≈ 0.236 µM) | 1.6 µg/mL (≈ 3.78 µM) | 24 mg/kg | 0.1 µg/mL (≈ 0.236 µM) |  |  | 
NC1CN(c2c(F)cc3c(=O)c(C(=O)O)cn(C4CC4)c3c2F)CC1c1ccc(O)cc1 (trans isomer) | 0.1 µg/mL (≈ 0.227 µM) | 0.1 µg/mL (≈ 0.227 µM) | 0.1 µg/mL (≈ 0.227 µM) | 0.1 µg/mL (≈ 0.227 µM) | 0.2 µg/mL (≈ 0.453 µM) | 50 mg/kg | 0.025 µg/mL (≈ 0.0566 µM) | 0.1 µg/mL (≈ 0.227 µM) | 0.1 µg/mL (≈ 0.227 µM) | 1.6 µg/mL (≈ 3.62 µM) | 100 mg/kg | 0.1 µg/mL (≈ 0.227 µM) |  |  | 
NC1CN(c2c(F)cc3c(=O)c(C(=O)O)cn(C4CC4)c3c2F)CC1c1ccccc1 (trans isomer) | 0.1 µg/mL (≈ 0.235 µM) | 0.1 µg/mL (≈ 0.235 µM) | 0.1 µg/mL (≈ 0.235 µM) | 0.025 µg/mL (≈ 0.0588 µM) | 0.1 µg/mL (≈ 0.235 µM) | 7 mg/kg | 0.013 µg/mL (≈ 0.0306 µM) | 0.05 µg/mL (≈ 0.118 µM) | 0.025 µg/mL (≈ 0.0588 µM) | 0.8 µg/mL (≈ 1.88 µM) | 15.5 mg/kg | 0.025 µg/mL (≈ 0.0588 µM) | 10 mg/kg | 1.6 mg/kg | 
NC1CN(c2nc3c(cc2F)c(=O)c(C(=O)O)cn3C2CC2)CC1c1ccc(F)cc1 (trans isomer) | 0.2 µg/mL (≈ 0.469 µM) | 0.1 µg/mL (≈ 0.235 µM) | 0.2 µg/mL (≈ 0.469 µM) | 0.1 µg/mL (≈ 0.235 µM) | 0.4 µg/mL (≈ 0.938 µM) | 9 mg/kg | 0.025 µg/mL (≈ 0.0586 µM) | 0.2 µg/mL (≈ 0.469 µM) | 0.1 µg/mL (≈ 0.235 µM) | 1.6 µg/mL (≈ 3.75 µM) | 18 mg/kg | 0.1 µg/mL (≈ 0.235 µM) |  |  | 
